This is an account of results in ChEMBL document CHEMBL1124281, “A new series of ellipticine derivatives (1-(alkylamino)-9-methoxyellipticine). Synthesis, DNA binding, and biological properties” (J Med Chem, 1988).

The structures appear in SMILES notation. pIC50: −log10 of the molar value. Bounds are passed on as bounds.

Series [1] has as its system Nucleic Acid. Put plainly: Maximum number of sites. Type of series: nucleic-acid assay. The settings on record: Bos taurus. The method, boiled down: (§1)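 Calf thymus DNA binding by direct fluorescence titration (excitation 310 nm, emission 540 nm) in 10 mM acetate buffer, 100 mM NaCl, pH 5.2, 20 °C. Scatchard plots gave apparent association constant Kapp and apparent binding sites per nucleotide r_app. Drug stocks 5×10^-3 M in 50% DMSO/water, diluted in buffer.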

In series [2] the test system is Mus musculus. The series is described as follows: In vivo antitumor effect, expressed as the highest nonlethal dose (LD0), administered by intraperitoneal route. Type of series: ADME, organism-based. The settings on record: ip.
The test system of series [3] is Nucleic Acid. The series is described as follows: Apparent binding constant (Kapp) to DNA, by direct fluorimetric titration, at pH 5; 10e-6. The class given is nucleic-acid assay. Particulars: Bos taurus. Put shortly: as §1
In series [4] the test system is Mus musculus. Put plainly: Increase in life of span over controls, 10e5 L1210 cells per mouse of 20 g, by ip route LD0/10 ata conc of LD0/10(N). Type of series: functional. Also noted: unit not given here. Put shortly: (§2)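 Random DBA/2 female mice of 20 g were inoculated ip with 10^5 L1210 leukemia cells. A single ip dose in 200 μL water was given 24 h later, at LD0/10, LD0/5 or LD0/2, with 10 mice per dose and 20 controls. Deaths were counted daily at the same hour. ILS was taken from treated versus control median survival time, and cured mice were counted.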

Series [5] deals with Mus musculus. Put plainly: In vivo antitumor effect, expressed as the lethal dose (LD100), administered by intraperitoneal route. The settings on record: ip. The class given is ADME, organism-based.
Another series deals with NIH3T3. The series is described as follows: In vitro cytotoxicity by growth inhibition in NIH3T3 cells. The class given is functional. The settings on record: Mus musculus, read-out: ID50 (the source's name). Put shortly: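 NIH-3T3 mouse fibroblasts in DMEM, 5% fetal calf serum, 37 °C, 6% CO2, seeded at 7.5×10^3 cells/cm²; drug added 24 h later and growth followed for three days. Trypsinized cells counted electronically; ID50 taken as 50% growth inhibition vs controls, from regression against log dose.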

In a further series the test system is L1210. Put plainly: In vitro cytotoxicity by growth inhibition in L1210 cells. The class given is functional. Particulars: Mus musculus, read-out: ID50 (the source's name). The method, boiled down:
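L1210 leukemia suspension cultures in RPMI with fetal calf serum, 37 °C, 6% CO2; 10^4 cells/mL exponential phase exposed in duplicate to drug at final 10^-5–10^-8 M for 48 h. Cells counted electronically, viability by trypan blue exclusion; ID50 (50% growth inhibition vs untreated controls) from regression of % inhibition against log dose.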

For series [6], the system named is Mus musculus. The series is described as follows: Increase in life of span over controls, 10e5 L1210 cells per mouse of 20 g, by ip route LD0/10 ata conc of LD0/5(N). Type of series: functional. Put shortly: as §2
In series [7] the test system is Mus musculus. The series is described as follows: Increase in life of span over controls, 10e5 L1210 cells per mouse of 20 g, by ip route LD0/10 ata conc of LD0/2(N). The class given is functional. The method, boiled down: as §2
Series [8] deals with Mus musculus. The series is described as follows: Increase in life of span over controls, 10e5 L1210 cells per mouse of 20 g, by ip route LD0/10 at a conc of LD0/2(N). Type of series: functional. Put shortly:
as §2

Series [9] deals with Mus musculus. The series is described as follows: Increase in life of span over controls, 10e5 L1210 cells per mouse of 20 g, by ip route LD0/10 at a conc of LD0/5(N). Type of series: functional. Put shortly:
as §2

For `COc1ccc2[nH]c3c(C)c4ccnc(NCCC(C)C)c4c(C)c3c2c1`, the rapp with Nucleic Acid [1] turned out to be 0.2. Further, the LD0 in the series with Mus musculus [2] was 300 mg/kg. Besides, the K app in the series with Nucleic Acid [3] came to 3.75e+06 M⁻¹. The ILS with Mus musculus [4] worked out at 10; in the series on Mus musculus [6], 5. In the series on Mus musculus [5], this compound returned an LD100 of 350 mg/kg. The pIC50 in the series with NIH3T3 was 6.30; in the series with L1210 it was 6.10.

As to `COc1ccc2[nH]c3c(C)c4ccnc(N)c4c(C)c3c2c1`, the rapp in the series on Nucleic Acid [1] was found to be 0.2. The figures for the ILS in the series with Mus musculus [7], with Mus musculus [4] and with Mus musculus [6] were 93, 21 and 39, respectively. This compound registered an LD0 in the series on Mus musculus [2] of 60 mg/kg. In addition, the K app with Nucleic Acid [3] amounted to 1e+06 M⁻¹. In the series with Mus musculus [5], the LD100 worked out at 70 mg/kg. For the same compound, the pIC50 in the series on L1210 is 7.00.

The compound `CCCNc1nccc2c(C)c3[nH]c4ccc(OC)cc4c3c(C)c12` displayed a rapp in the series on Nucleic Acid [1] of 0.2. The LD0 in the series with Mus musculus [2] was found to be 100 mg/kg. For the same compound, the K app in the series with Nucleic Acid [3] amounted to 2e+06 M⁻¹. Also, the ILS in the series on Mus musculus [4] was 0; in the series on Mus musculus [6], 2. In the series on Mus musculus [5], the LD100 was determined as 200 mg/kg. Further, the pIC50 in the series with NIH3T3 is 6.52; in the series on L1210 it was 7.00.

In the series on Nucleic Acid [1], `COc1ccc2[nH]c3c(C)c4ccnc(NCC(C)C)c4c(C)c3c2c1` displayed a rapp of 0.17. In the series on Mus musculus [2], this compound displayed an LD0 of more than 200 mg/kg. For the same compound, the K app in the series on Nucleic Acid [3] is 2.35e+06 M⁻¹. Besides, the results for the pIC50 in the series on NIH3T3 and in the series on L1210 were 6.52 and 7.05, respectively.

With `CCNc1nccc2c(C)c3[nH]c4ccc(OC)cc4c3c(C)c12`, the rapp in the series with Nucleic Acid [1] is 0.2. Also, the LD0 in the series on Mus musculus [2] amounted to 70 mg/kg. Besides, the K app with Nucleic Acid [3] stood at 2.15e+06 M⁻¹. Moreover, the ILS with Mus musculus [8] was 42; in the series on Mus musculus [4] it was 2; in the series with Mus musculus [9], 13. Besides, the LD100 with Mus musculus [5] was determined as 90 mg/kg. The pIC50 with NIH3T3 was 6.52; with L1210, 7.30.
